Measurements published in ChEMBL document CHEMBL2331109, “Inhibitors of human immunodeficiency virus type 1 (HIV-1) attachment. 12. Structure-activity relationships associated with 4-fluoro-6-azaindole derivatives leading to the identification of 1-(4-benzoylpiperazin-1-yl)-2-(4-fluoro-7-[1,2,3]triazol-1-yl-1h-pyrrolo[2,3-c]pyridin-3-yl)ethane-1,2-dione …” (J Med Chem, 2013).
Values after ≈ are worked out from the molar mass of the structure shown.

System: not listed separately
Assay: Clearance in iv dosed rat
Format: ADME, organism-based
Settings: in vivo; call rule not given here

Row | Compound | clearance [L/h/kg]
1 | O=C(C(=O)N1CCN(C(=O)c2ccccc2)CC1)c1c[nH]c2c(-c3cnco3)ncc(F)c12 | 0.084

System: not listed separately
Assay: Drug absorption in human colon at 200 mg, po measured between 12 to 96 hrs
Format: ADME, organism-based
Settings: in vivo
How it was run: (§1)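 Healthy subjects given 200 mg as a spray-dried capsule, fasted, with plasma sampled 0–96 h. Bioavailability is relative to a 20 mg oral solution, based on dose-normalized AUC(INF).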

Row | Drug absorption | Compound
2 | Active | O=C(C(=O)N1CCN(C(=O)c2ccccc2)CC1)c1c[nH]c2c(-n3ccnn3)ncc(F)c12

System: not listed separately
Assay: (§2) Oral bioavailability in rat at 5 mg/kg
Format: ADME, organism-based
Settings: in vivo

Row | Compound | bioavailability [%]
3 | O=C(C(=O)N1CCN(C(=O)c2ccccc2)CC1)c1c[nH]c2c(-c3cnco3)ncc(F)c12 | 20
4 | O=C(C(=O)N1CCN(C(=O)c2ccccc2)CC1)c1c[nH]c2c(-n3ccnn3)ncc(F)c12 | 64

System: Rattus norvegicus
Assay: as §2
Format: ADME, organism-based
Settings: in vivo

Row | F [%] | Compound
5 | 63 | CNC(=O)c1ncc(F)c2c(C(=O)C(=O)N3CCN(C(=O)c4ccccc4)CC3)c[nH]c12
6 | 68 | NC(=O)c1ncc(F)c2c(C(=O)C(=O)N3CCN(C(=O)c4ccccc4)CC3)c[nH]c12
7 | 33 | O=C(C(=O)N1CCN(C(=O)c2ccccc2)CC1)c1c[nH]c2c(-c3cc[nH]n3)ncc(F)c12
8 | 95 | O=C(C(=O)N1CCN(C(=O)c2ccccc2)CC1)c1c[nH]c2c(-n3cncn3)ncc(F)c12
9 | 77 | Cc1ncn(-c2ncc(F)c3c(C(=O)C(=O)N4CCN(C(=O)c5ccccc5)CC4)c[nH]c23)n1
10 | 61 | Cc1ccn(-c2ncc(F)c3c(C(=O)C(=O)N4CCN(C(=O)c5ccccc5)CC4)c[nH]c23)n1

System: not listed separately
Assay: Half life in human at 20 mg, po administered as solution measured between 2 and 12 hrs post-dosing
Format: ADME, organism-based
Settings: in vivo

Row | half-life [h] | Compound
11 | 1.4 | O=C(C(=O)N1CCN(C(=O)c2ccccc2)CC1)c1c[nH]c2c(-n3ccnn3)ncc(F)c12

System: not listed separately
Assay: Aqueous solubility of the compound
Format: physicochemical
Settings: buffer

Row | solubility [µg/mL] | Compound
12 | 7 (≈ 15.6 µM) | O=C(C(=O)N1CCN(C(=O)c2ccccc2)CC1)c1c[nH]c2c(-n3ccnn3)ncc(F)c12

System: not listed separately
Assay: (§3) AUC in rat at 5 mg/kg, po at 24 hrs
Format: ADME, organism-based, Plasma
Set-up: time < 24 hr, dose 5 mg/kg, route oral
Settings: plasma

Row | AUC at 24 h [µM·h] | Compound
13 | 86 | O=C(C(=O)N1CCN(C(=O)c2ccccc2)CC1)c1c[nH]c2c(-n3ccnn3)ncc(F)c12
14 | 6.3 | COc1ncc(OC)c2c(C(=O)C(=O)N3CCN(C(=O)c4ccccc4)CC3)c[nH]c12

Row | Compound | AUC at 24 h [µM·h]
15 | O=C(C(=O)N1CCN(C(=O)c2ccccc2)CC1)c1c[nH]c2c(-c3cnco3)ncc(F)c12 | 12

System: Rattus norvegicus
Assay: as §3
Format: ADME, organism-based, Plasma
Set-up: time < 24 hr, dose 5 mg/kg, route oral
Settings: in vivo, 24 h

Row | AUC [µM·h] | Compound
16 | 1.5 | CNC(=O)c1ncc(F)c2c(C(=O)C(=O)N3CCN(C(=O)c4ccccc4)CC3)c[nH]c12
17 | 2.6 | NC(=O)c1ncc(F)c2c(C(=O)C(=O)N3CCN(C(=O)c4ccccc4)CC3)c[nH]c12
18 | 12.5 | O=C(C(=O)N1CCN(C(=O)c2ccccc2)CC1)c1c[nH]c2c(-c3cc[nH]n3)ncc(F)c12
19 | 160 | Cc1ncn(-c2ncc(F)c3c(C(=O)C(=O)N4CCN(C(=O)c5ccccc5)CC4)c[nH]c23)n1
20 | 2.1 | Cc1ccn(-c2ncc(F)c3c(C(=O)C(=O)N4CCN(C(=O)c5ccccc5)CC4)c[nH]c23)n1

System: not listed separately
Assay: Volume of distribution at steady state in iv dosed rat
Format: ADME, organism-based
Settings: in vivo, read-out: Vdss
How it was run: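 Rats dosed intravenously in PEG 400/ethanol (90:10 v/v); steady-state volume of distribution taken from the iv plasma profile.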

Row | Vd [L/kg] | Compound
21 | 0.74 | CNC(=O)c1ncc(F)c2c(C(=O)C(=O)N3CCN(C(=O)c4ccccc4)CC3)c[nH]c12
22 | 1.4 | NC(=O)c1ncc(F)c2c(C(=O)C(=O)N3CCN(C(=O)c4ccccc4)CC3)c[nH]c12
23 | 0.25 | O=C(C(=O)N1CCN(C(=O)c2ccccc2)CC1)c1c[nH]c2c(-c3cc[nH]n3)ncc(F)c12
24 | 0.26 | O=C(C(=O)N1CCN(C(=O)c2ccccc2)CC1)c1c[nH]c2c(-n3cncn3)ncc(F)c12
25 | 0.18 | Cc1ncn(-c2ncc(F)c3c(C(=O)C(=O)N4CCN(C(=O)c5ccccc5)CC4)c[nH]c23)n1
26 | 0.6 | Cc1ccn(-c2ncc(F)c3c(C(=O)C(=O)N4CCN(C(=O)c5ccccc5)CC4)c[nH]c23)n1
27 | 1.1 | COc1ncc(OC)c2c(C(=O)C(=O)N3CCN(C(=O)c4ccccc4)CC3)c[nH]c12

Row | Compound | Vd [L/kg]
28 | O=C(C(=O)N1CCN(C(=O)c2ccccc2)CC1)c1c[nH]c2c(-c3cnco3)ncc(F)c12 | 0.14

System: not listed separately
Assay: Cmax in rat at 5 mg/kg, po
Format: ADME, organism-based
Set-up: dose 5 mg/kg, route oral
Settings: in vivo

Row | Cmax [µM] | Compound
29 | 0.326 | CNC(=O)c1ncc(F)c2c(C(=O)C(=O)N3CCN(C(=O)c4ccccc4)CC3)c[nH]c12
30 | 0.603 | NC(=O)c1ncc(F)c2c(C(=O)C(=O)N3CCN(C(=O)c4ccccc4)CC3)c[nH]c12
31 | 1.4 | O=C(C(=O)N1CCN(C(=O)c2ccccc2)CC1)c1c[nH]c2c(-c3cc[nH]n3)ncc(F)c12
32 | 8.76 | O=C(C(=O)N1CCN(C(=O)c2ccccc2)CC1)c1c[nH]c2c(-n3cncn3)ncc(F)c12
33 | 0.498 | Cc1ccn(-c2ncc(F)c3c(C(=O)C(=O)N4CCN(C(=O)c5ccccc5)CC4)c[nH]c23)n1
34 | 9.48 | O=C(C(=O)N1CCN(C(=O)c2ccccc2)CC1)c1c[nH]c2c(-n3ccnn3)ncc(F)c12
35 | 1.89 | COc1ncc(OC)c2c(C(=O)C(=O)N3CCN(C(=O)c4ccccc4)CC3)c[nH]c12

Row | Compound | Cmax [µM]
36 | O=C(C(=O)N1CCN(C(=O)c2ccccc2)CC1)c1c[nH]c2c(-c3cnco3)ncc(F)c12 | 1.29

System: not listed separately
Assay: Clearance in human liver microsomes
Format: ADME, Microsome
Settings: read-out: CLH

Row | CLint scaled [L/h/kg] | Compound
37 | < 1.26 | CNC(=O)c1ncc(F)c2c(C(=O)C(=O)N3CCN(C(=O)c4ccccc4)CC3)c[nH]c12
38 | < 1.26 | NC(=O)c1ncc(F)c2c(C(=O)C(=O)N3CCN(C(=O)c4ccccc4)CC3)c[nH]c12
39 | ≤ 1.74 | O=C(C(=O)N1CCN(C(=O)c2ccccc2)CC1)c1c[nH]c2c(-c3cnccn3)ncc(F)c12
40 | < 1.26 | O=C(C(=O)N1CCN(C(=O)c2ccccc2)CC1)c1c[nH]c2c(-c3cc[nH]n3)ncc(F)c12
41 | ≤ 1.74 | NC(=O)c1cc(-c2ncc(F)c3c(C(=O)C(=O)N4CCN(C(=O)c5ccccc5)CC4)c[nH]c23)n[nH]1
42 | ≤ 1.74 | CNC(=O)c1cc(-c2ncc(F)c3c(C(=O)C(=O)N4CCN(C(=O)c5ccccc5)CC4)c[nH]c23)n[nH]1
43 | > 1.74 | O=C(NCCN1CCOCC1)c1cc(-c2ncc(F)c3c(C(=O)C(=O)N4CCN(C(=O)c5ccccc5)CC4)c[nH]c23)n[nH]1
44 | < 1.26 | CN(C)C(=O)c1cc(-c2ncc(F)c3c(C(=O)C(=O)N4CCN(C(=O)c5ccccc5)CC4)c[nH]c23)n[nH]1
45 | < 1.26 | O=C(C(=O)N1CCN(C(=O)c2ccccc2)CC1)c1c[nH]c2c(-n3cncn3)ncc(F)c12
46 | < 1.26 | Cc1ncn(-c2ncc(F)c3c(C(=O)C(=O)N4CCN(C(=O)c5ccccc5)CC4)c[nH]c23)n1
47 | < 1.26 | Cc1ccn(-c2ncc(F)c3c(C(=O)C(=O)N4CCN(C(=O)c5ccccc5)CC4)c[nH]c23)n1
48 | < 1.26 | O=C(C(=O)N1CCN(C(=O)c2ccccc2)CC1)c1c[nH]c2c(-n3ccnn3)ncc(F)c12

Row | Compound | CLint scaled [L/h/kg]
49 | O=C(C(=O)N1CCN(C(=O)c2ccccc2)CC1)c1c[nH]c2c(-c3cnco3)ncc(F)c12 | < 1.26

System: not listed separately
Assay: Oral bioavailability in human at 200 mg administered as capsule formulation
Format: ADME, organism-based
Settings: in vivo
How it was run: as §1

Row | bioavailability [%] | Compound
50 | 30 | O=C(C(=O)N1CCN(C(=O)c2ccccc2)CC1)c1c[nH]c2c(-n3ccnn3)ncc(F)c12

System: Plasma
Assay: Plasma concentration in human at 20 mg, po administered as solution measured after 16 hrs
Format: ADME, organism-based
Settings: in vivo, BLD = below limit of detection

Row | Cp | Compound
51 | BLD | O=C(C(=O)N1CCN(C(=O)c2ccccc2)CC1)c1c[nH]c2c(-n3ccnn3)ncc(F)c12
